Screening data from PubChem.
This is a sample that favours compounds with a hit; in the whole collection about 3.6% have one here.
HSF1 inh – HSF1 inhibition. NIH3T3-HGL HSE-luciferase, MG132-induced, luminescence 8 h; active compounds read low. activity change, negative = inhibition, % at 7.5 µM (by protocol). 300,000 tested, 0.77% active. AID 2098;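 active means more than half of replicate wells show activity change below -50%, luminescence cut by over half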;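 further: luciferase reports HSF-1 transcriptional activity via heat shock element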
STAT3 act – increases IL-6 driven STAT3 reporter signal. U3A cells, IL-6 STAT3-luciferase reporter, luminescence; 100% = signal with IL-6 EC80 alone. activation (% of control), % at 5.6 µM. 190,000 tested, 0.91% active;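 active means activation above the screen-wide mean of compound activation plus 3 SD, cut at about 130% in these data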
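Test system: Human STAT1-deficient U3A cells with stable STAT3-luciferase reporter | Also added: Interleukin-6, 33 ng/mL | Timing: Compound pre-incubation 1 h before IL-6, then 6 h stimulation at 37 °C | Technique: Luciferase reporter luminescence | Read-out: Percent of IL-6-only median luminescence | Benchmarks: IL-6-only wells as 100% reference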
AHR activator – human AHR activation | AHR-responsive luciferase reporter cells, luminescence | activation, % at 5 µM | 320,000 tested, 2.5% active | AID 2796; in the data active means activation above about 47%
PolyA inhibitor – yeast polyadenylation inhibition; S. cerevisiae SKY197-pL101 polyadenylation reporter, beta-gal luminescence; efflux-impaired pdr1/pdr3 knockout yeast; score 100 = 6 SD above DMSO; activity score, % at 12 µM; 300,000 tested, 0.02% active; AID 1875;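 active means lowest replicate activity score at least 50, where 100 means six control SD above control mean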;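 further: yeast exposed to compound for 9 h at 30 °C; higher score means more reporter readthrough which indicates perturbed polyadenylation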
PERK inh – blocks human PERK kinase; CHO PERK-DD fusion, SEAP luminescence translation reporter; inhibition, % at 5.6 µM; 220,000 tested, 0.17% active;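 active means inhibition above the mean inhibition of all tested compounds plus 3 SD, set separately per screening campaign, cut at about 2.9% in these data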;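 further: PERK kinase domain activated by AP20187 dimerizer at 100 nM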
Target sequence (Q9NZJ5 whole entry, looked up, the tested form may be a part): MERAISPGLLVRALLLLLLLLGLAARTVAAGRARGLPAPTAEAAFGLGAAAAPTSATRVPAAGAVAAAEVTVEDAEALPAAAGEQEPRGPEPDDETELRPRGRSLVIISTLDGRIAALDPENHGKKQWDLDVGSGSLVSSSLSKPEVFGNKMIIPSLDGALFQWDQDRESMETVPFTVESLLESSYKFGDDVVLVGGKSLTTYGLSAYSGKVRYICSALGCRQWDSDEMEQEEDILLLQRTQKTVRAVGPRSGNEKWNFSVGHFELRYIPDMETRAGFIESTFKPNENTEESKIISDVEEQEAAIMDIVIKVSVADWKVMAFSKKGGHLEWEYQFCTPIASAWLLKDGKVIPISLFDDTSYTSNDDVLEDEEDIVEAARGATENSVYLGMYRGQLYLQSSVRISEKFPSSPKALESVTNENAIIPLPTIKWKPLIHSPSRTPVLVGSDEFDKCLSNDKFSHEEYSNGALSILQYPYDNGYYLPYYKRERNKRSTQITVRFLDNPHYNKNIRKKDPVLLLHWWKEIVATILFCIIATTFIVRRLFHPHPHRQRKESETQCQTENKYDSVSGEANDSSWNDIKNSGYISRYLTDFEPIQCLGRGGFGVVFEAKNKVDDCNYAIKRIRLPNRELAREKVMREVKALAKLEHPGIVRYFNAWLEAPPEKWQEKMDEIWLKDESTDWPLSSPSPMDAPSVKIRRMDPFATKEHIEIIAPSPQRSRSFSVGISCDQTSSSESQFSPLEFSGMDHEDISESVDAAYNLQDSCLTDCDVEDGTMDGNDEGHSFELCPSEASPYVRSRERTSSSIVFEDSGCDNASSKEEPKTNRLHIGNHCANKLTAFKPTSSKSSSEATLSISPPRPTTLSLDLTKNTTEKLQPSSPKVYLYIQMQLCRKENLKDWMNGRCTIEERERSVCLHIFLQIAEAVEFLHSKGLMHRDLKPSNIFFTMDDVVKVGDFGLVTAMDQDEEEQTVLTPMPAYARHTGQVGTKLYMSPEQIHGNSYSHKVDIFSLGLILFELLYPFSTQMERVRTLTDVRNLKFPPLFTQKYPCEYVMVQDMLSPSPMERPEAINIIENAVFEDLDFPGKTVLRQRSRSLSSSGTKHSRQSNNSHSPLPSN
Hsp70 act – Hsp70 transcriptional activation, primary screen; HeLa Hsp70 promoter luciferase reporter, luminescence; scaled: vehicle 0, proteasome-inhibitor control 100%; activation, % at 10 µM; 200,000 tested, 0.04% active; AID 1203;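 active means activation above the mean across all tested compounds plus 3 SD, cutoff set per campaign, cut at about 5.5% in these data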
A number is an active result; – = inactive; · = not tested or not shown.

SMILES	HSF1 inh	STAT3 act	AHR activator	PolyA inhibitor	PERK inh	Hsp70 act
CCOC(=O)/C(C#N)=N\Nc1cc(Cl)ccc1OC	–	·	–	–	–	·
COc1cc2c(cc1OC)C(c1cc(Br)ccc1F)N(C(=O)CCl)CC2 (configuration not stated)	-96.8	·	–	–	·	·
O=C(Nc1ccc(Nc2ccccc2)cc1)c1ccc(Cl)cc1	–	·	–	–	·	·
c1ccc(SCc2nc3ccccc3s2)nc1	–	·	–	–	·	·
COc1ccc(-c2cc(C)no2)cc1S(=O)(=O)N1CCN(C(=O)c2ccco2)CC1	–	·	–	–	·	·
COc1cc(OC)cc(C(=O)Nc2ccc(N3CCOCC3)cc2N2CCOCC2)c1	·	·	–	·	·	·
COc1ccc(C(=O)c2c3ccc(C(F)(F)F)cc3[n+]([O-])n2CCCC(N)=O)cc1	–	·	–	–	·	·
O=C(CCC(=O)Nc1ccc(F)cc1)N/N=C/c1c[nH]c2ccccc12	–	–	50.3	–	–	–
CCCCNC(=S)N(C)/N=C/c1ccc(OCC(=O)Nc2c(C)cc(C)cc2C)c(OC)c1	–	–	–	–	–	–
O=C(CC1Sc2ccccc2NC1=O)Nc1cccnc1 (configuration not stated)	–	–	–	–	–	–
Nc1ccc(S(N)(=O)=O)cc1N	–	·	114.6	–	–	·
O=C(CSc1ccc2nnc(-c3cccnc3)n2n1)Nc1ccccc1C(F)(F)F	–	·	–	–	·	·
CCOc1ccccc1NC(=O)c1oc2ccccc2c1NC(=O)C1CC1	–	·	–	–	·	·
COc1ccc(-c2nc(N/N=C(\C)c3ccc(O)cc3)c3ccccc3n2)cc1	–	·	49	–	–	·
Cc1sc(NC(=O)c2ccc(Br)s2)c(C(N)=O)c1C	–	185	59	–	–	–
C=CCn1c(=N)n(CC(O)COc2ccccc2OC)c2ccccc21 (configuration not stated)	–	–	62	–	–	–
COC(=O)NNC(=O)COc1ccc(Cl)cc1	–	–	–	–	–	–
CCCn1c(N)c(C(=O)CSc2nc3ccccc3n2CCC#N)c(=O)n(C)c1=O	–	–	53.3	–	–	–
CCCN=C(Nc1ccc(Cl)cc1)c1cccnc1	–	–	118	–	–	–
C/C(=N\NC(=O)Nc1ccccc1)c1ccc2ccccc2c1	–	–	69.8	–	–	–
Cc1ccc(N(C(=O)c2csnn2)C(C(=O)NC2CCCC2)c2ccccn2)cc1 (configuration not stated)	–	·	–	–	·	·
CC(C)c1ccc(S(=O)(=O)/N=C2/C=C(Sc3ncn[nH]3)C(=O)c3ccccc32)cc1	·	151.7	–	·	–	–
CCCCCN(C(=O)CCC(=O)OCc1ccc(C(C)(C)C)cc1)c1c(N)n(CCCC)c(=O)[nH]c1=O	–	·	–	–	·	·
CCc1nc(Nc2ccc3c(c2)OCO3)c2oc3ccccc3c2n1	–	–	96	–	–	–
O=C(c1ccc2c(=O)n(Cc3ccccc3)c(=S)[nH]c2c1)N1CCOCC1	-86.8	·	–	–	·	·
SMILES	HSF1 inh	STAT3 act	AHR activator	PolyA inhibitor	PERK inh	Hsp70 act
Cc1nnc(SCc2nc3ccccc3s2)n1N	–	141.3	–	–	–	–
Cc1ccc(-n2nc(C)c3cc(C(=O)O)sc32)cc1	-69.4	–	–	–	–	–
O=C(NCCCn1ccnc1)c1ccc2ccccc2c1	–	·	60.0	–	·	·
Cc1ccc(NC(=O)CSc2nnc(C3CC3)n2CC2CCCO2)cc1C (configuration not stated)	–	·	–	–	·	·
O=c1c2[nH]c3ccccc3c2ncn1Cc1ccncc1	–	–	–	–	–	–
COCc1[nH]nc2c1C1(CCSCC1)C(C#N)=C(N)O2	-84.6	–	–	–	–	–
N#Cc1c(SCc2nc3ccccc3[nH]2)nc2c(c1C(F)(F)F)CCC2	·	174	·	·	–	–
NNc1ccc(Cl)nn1	–	·	69	–	–	·
CN(CCCC1CCCC1)C(=O)CC1C(=O)NCCN1Cc1ccc(F)cc1 (configuration not stated)	–	·	–	–	·	·
Cc1ccc(Nc2nc(N)nc(CSc3nccn3C)n2)c(C)c1	–	–	48	–	–	–
COc1ccc(NC(=O)c2ccc(CNc3c(N4CCCC4)c(=O)c3=O)cc2)cc1Cl	–	·	–	–	–	·
O=C(Nc1ccnn1C1CCN(Cc2ccc(CO)o2)CC1)c1ccccc1	–	·	–	–	·	·
CCNC(=S)N/N=C/c1ccc(C(=O)O)cc1	–	–	–	–	–	–
COc1ccc(NC(=O)c2ccc3ccccc3c2)cc1	–	·	57.8	–	·	·
CCOC(=O)c1sc(=NC(=O)c2ccccc2Br)n(C)c1C	–	·	–	–	·	·
Cc1cc(N2C(=O)C3C4CC(c5ccccc5)C(C4)C3C2=O)no1 (configuration not stated)	–	–	–	–	–	–
CC(C)(C)C(=O)Nc1ccc(N=Nc2ccccc2)cc1	-78	–	–	–	–	–
COc1ccc(C)cc1NC(=O)C(OC(=O)C1CC1)c1ccccc1 (configuration not stated)	–	–	55	–	–	–
CN(C)CC(CCC(CN(C)C)C(=O)c1ccccc1)C(=O)c1ccccc1 (configuration not stated)	-69.2	·	·	–	–	·
Cc1cccc(C)c1NC(=O)/C(C#N)=C/c1ccc(-c2ccc(C(=O)O)cc2)o1	–	·	–	–	·	·
O=C1CC(c2nc3ccccc3[nH]2)CN1c1ccccc1 (configuration not stated)	–	–	–	–	–	–
O=C(Nc1nc2cc3c(cc2s1)OCO3)C1CC1	–	·	57	–	–	·
O=C(/C=C/c1ccco1)Nc1sc2c(c1C(=O)O)CCC2	–	–	–	–	–	–
Nn1c(-c2ccccn2)nnc1-c1ccccn1	–	–	–	–	–	–
CCCCC(=O)Nc1nc2c(s1)COc1ccccc1-2	–	·	48.6	–	·	·
SMILES	HSF1 inh	STAT3 act	AHR activator	PolyA inhibitor	PERK inh	Hsp70 act
CC1CCCC(N2CCN(S(=O)(=O)c3ccccc3)CC2)C1 (configuration not stated)	–	·	–	–	·	·
CCOC(=O)C1=C(C)N=C2c3ccccc3C(=O)C2C1c1ccc(Cl)cc1 (configuration not stated)	–	–	–	–	–	–
CCCCN(CC)CCCNC(=O)c1cc2c(-c3ccc(OC)c(OC)c3)nn(C)c2s1	–	·	–	–	·	·
CCOC(=O)/C(=N\Nc1ccc(Cl)cc1)Sc1nnc(-c2ccc(OC)cc2)n1C	–	–	–	–	–	–
Cc1ccc(CN2[C@@H](CC3CCCCC3)COCCS2(=O)=O)cc1	–	·	–	–	·	·
COc1ccc(NC(=O)CSc2nnc(-c3ccccn3)n2N)cc1Cl	–	–	73	–	–	–
O=C(CCSc1ccccc1)Nc1nc2c(s1)COc1ccccc1-2	–	–	52.0	–	–	–
CCSc1nnc(NC(=O)c2nc(S(=O)(=O)Cc3ccc(F)cc3)ncc2Cl)s1	–	·	–	–	·	·
COc1ccccc1NC(=O)c1oc2ccccc2c1NC(=O)C1CC1	–	·	63.5	–	·	·
COc1ccc(N/N=C(\C=N\O)C(=O)c2ccc(OC)cc2)cc1	–	–	48	–	–	–
CC(=O)N1N=C(c2cccs2)CC1c1cc2cc(C)ccc2nc1Cl (configuration not stated)	–	·	–	–	–	·
Cc1ccc(-c2cc(-c3ccc4c(c3)OCO4)c(C#N)c(N)n2)o1	–	–	75.2	–	–	–
